≈ marks a conversion by molar mass, not a printed value.
How the values were obtained:
[1] = system: Staphylococcus aureus; experiment: Antimicrobial activity against Staphylococcus aureus MRSA08-12 in peritonitis mouse model assessed as mortality of host at 10 mg/kg, iv as single dose relative to control; assay type: functional
Outline: (§1)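 Outbred KM mice (20–25 g) infected i.p. with a 90–100% lethal dose (5 × 10^7 CFU/mL) in 0.5 mL brain heart infusion broth with 5% mucin. Single i.v. dose of 1.25–20 mg/kg in 20% DMSO, 0.1 mL. Ten mice per dose; daily monitoring for 14 days; ED50 from cumulative mortality by Bliss's method.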

[2] = system: Staphylococcus aureus; experiment: Antimicrobial activity against Staphylococcus aureus MRSA08-12 in peritonitis mouse model assessed as mortality of host at 5 mg/kg, iv as single dose relative to control; assay type: functional; outline: as §1
[3] = system: Staphylococcus aureus; experiment: Antimicrobial activity against Staphylococcus aureus MRSA08-12 in peritonitis mouse model assessed as mortality of host at 2.5 mg/kg, iv as single dose relative to control; assay type: functional
Outline: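 KM outbred mice (20–25 g) inoculated intraperitoneally with a 90-to-100%-lethal dose (5 × 10^7 CFU/mL) of MRSA08-12 in 0.5 mL brain heart infusion broth with 5% mucin. Single i.v. dose in 20% DMSO, 0.1 mL; doses 1.25–20 mg/kg, 10 mice per dose. Cumulative mortality tracked daily for 14 days; ED50 by Bliss's method.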

[4] = Fraction unbound in CD1 mouse plasma at 2 uM by equilibrium dialysis; assay type: ADME, cell-free
Outline: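 Pooled CD-1 mouse plasma spiked to 2 µM final, equilibrium dialysis in triplicate against 100 mM PBS pH 7.4, 4 h at 37 °C with rotation; matrix-matched samples acetonitrile-precipitated, LC-MS/MS with internal standards. Unbound = free/total ×100; recovery = (free+total)/pre-dialysis ×100.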

[5] = Protein binding in CD1 mouse plasma at 2 uM by equilibrium dialysis; assay type: ADME, cell-free; details: read-out: PPB (converted)
[6] = system: Mus musculus; experiment: Acute toxicity in KM mouse assessed as kidney abnormality at 250 mg/kg, iv measured for 14 days by necropsy; assay type: organism-based; parameters: dose 250 mg/kg, route intravenous; details: in vivo, 336 h
Outline: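 Outbred KM mice (SPF, 20–25 g; nine male, ten female) given a single tail-vein injection of 100 or 250 mg/kg in PBS pH 6.5 with 20% DMSO over about 60 s. Behaviour, weight, coat colour, anal temperature, food and water intake, and urine and stool weight followed for 14 days. On day 14, gross necropsy of skin, lungs, heart, liver, kidneys and spleen.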

[7] = Acute toxicity in iv dosed KM mouse measured for 14 days; assay type: organism-based; details: in vivo
Outline: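 Outbred KM mice (SPF, 20–25 g; nine male, ten female) given a single tail-vein i.v. dose of 100 or 250 mg/kg, formulated in PBS pH 6.5 containing 20% DMSO. Behaviour, weight, coat, anal temperature, food and water intake, and excreta monitored daily for 14 days, then necropsy.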

[8] = system: Staphylococcus aureus; experiment: Antimicrobial activity against Staphylococcus aureus after 24 hrs by broth microdilution method; assay type: functional
Outline: (§2)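 Broth microdilution following NCCLS M7-A4; ATCC strains and clinical isolates from a provincial hospital.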

[9] = system: Escherichia coli; experiment: Antimicrobial activity against Escherichia coli isolate 1 after 24 hrs by broth microdilution method; assay type: functional; details: isolate 1, 24 h; outline: as §2
[10] = system: Escherichia coli; experiment: Antimicrobial activity against Escherichia coli isolate 2 after 24 hrs by broth microdilution method; assay type: functional; details: isolate 2, 24 h; outline: as §2
[11] = system: Staphylococcus aureus; experiment: Antimicrobial activity against Staphylococcus aureus OXFORD after 24 hrs by broth microdilution method; assay type: functional
Outline: (§3)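 Broth microdilution following NCCLS M7-A4, using ATCC strains and clinical isolates from a provincial hospital.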

[12] = system: Enterococcus faecalis; experiment: Antimicrobial activity against Enterococcus faecalis Isolate 1 after 24 hrs by broth microdilution method; assay type: functional; details: Isolate 1, 24 h; outline: as §2
[13] = system: Haemophilus influenzae; experiment: Antimicrobial activity against Haemophilus influenzae Q1 after 24 hrs by broth microdilution method; assay type: functional; details: Q1, 24 h; outline: as §2
[14] = system: Streptococcus pneumoniae; experiment: Antimicrobial activity against Streptococcus pneumoniae ERY2 after 24 hrs by broth microdilution method; assay type: functional; details: ERY2, 24 h; outline: as §2
[15] = system: Escherichia coli; experiment: Antimicrobial activity against Escherichia coli isolate 3 after 24 hrs by broth microdilution method; assay type: functional; details: isolate 3, 24 h; outline: as §2
[16] = system: Streptococcus pyogenes; experiment: Antimicrobial activity against Streptococcus pyogenes 1307006P after 24 hrs by broth microdilution method; assay type: functional; outline: as §2
[17] = system: Streptococcus pyogenes; experiment: Antimicrobial activity against Streptococcus pyogenes 1308007P after 24 hrs by broth microdilution method; assay type: functional; outline: as §2
[18] = system: Staphylococcus aureus; experiment: Antimicrobial activity against Staphylococcus aureus isolate CARTER 37 after 24 hrs by broth microdilution method; assay type: functional; details: isolate CARTER 37, 24 h; outline: as §3
[19] = system: Staphylococcus aureus; experiment: Antimicrobial activity against Staphylococcus aureus isolate CL 939 after 24 hrs by broth microdilution method; assay type: functional; details: isolate CL 939, 24 h; outline: as §3
[20] = system: Staphylococcus aureus; experiment: Antimicrobial activity against Staphylococcus aureus isolate F89 after 24 hrs by broth microdilution method; assay type: functional; details: isolate F89, 24 h; outline: as §2
[21] = system: Staphylococcus aureus; experiment: Antimicrobial activity against Staphylococcus aureus isolate MILES HALL after 24 hrs by broth microdilution method; assay type: functional; outline: as §3
[22] = system: Staphylococcus aureus; experiment: Antimicrobial activity against Staphylococcus aureus isolate RUSSELL after 24 hrs by broth microdilution method; assay type: functional; outline: as §3
[23] = system: Staphylococcus aureus; experiment: Antimicrobial activity against Staphylococcus aureus isolate CL 938 after 24 hrs by broth microdilution method; assay type: functional; details: isolate CL 938, 24 h; outline: as §2
[24] = system: Staphylococcus aureus; experiment: Antimicrobial activity against Staphylococcus aureus isolate NEQAS 4026 after 24 hrs by broth microdilution method; assay type: functional; details: isolate NEQAS 4026, 24 h; outline: as §2
[25] = system: Staphylococcus aureus; experiment: Antimicrobial activity against Staphylococcus aureus isolate 929003 after 24 hrs by broth microdilution method; assay type: functional; details: isolate 929003, 24 h; outline: as §2
[26] = system: Staphylococcus aureus; experiment: Antimicrobial activity against Staphylococcus aureus isolate 929035 after 24 hrs by broth microdilution method; assay type: functional; details: isolate 929035, 24 h; outline: as §2
[27] = system: Staphylococcus aureus; experiment: Antimicrobial activity against Staphylococcus aureus isolate 934387 after 24 hrs by broth microdilution method; assay type: functional; details: isolate 934387, 24 h; outline: as §3
[28] = system: Staphylococcus aureus; experiment: Antimicrobial activity against Staphylococcus aureus isolate NEQAS 4158 after 24 hrs by broth microdilution method; assay type: functional; details: isolate NEQAS 4158, 24 h; outline: as §2
[29] = Mean residence time (0 to t) in Sprague-Dawley rat at 5 mg/kg, iv; assay type: ADME, organism-based; parameters: dose 5 mg/kg, route intravenous; details: in vivo
[30] = AUC (0 to infinity) in Sprague-Dawley rat at 5 mg/kg, iv; assay type: ADME, organism-based; parameters: time infinity, dose 5 mg/kg, route intravenous; details: plasma
[31] = Volume of distribution at steady state in Sprague-Dawley rat at 5 mg/kg, iv; assay type: ADME, organism-based; parameters: dose 5 mg/kg, route intravenous; details: in vivo, read-out: Vdss
[32] = Cmax in Sprague-Dawley rat at 25 mg/kg, po; assay type: ADME, organism-based; parameters: dose 25 mg/kg, route oral; details: in vivo
[33] = Tmax in Sprague-Dawley rat at 25 mg/kg, po; assay type: ADME, organism-based; parameters: dose 25 mg/kg, route oral; details: in vivo
[34] = AUC (0 to t) in Sprague-Dawley rat at 25 mg/kg, po; assay type: ADME, organism-based; parameters: dose 25 mg/kg, route oral; details: plasma
[35] = Oral bioavailability in Sprague-Dawley rat at 25 mg/kg; assay type: ADME, organism-based; details: in vivo
[36] = biological target: hERG (KCNH2) (Homo sapiens, UniProt Q12809); experiment: Inhibition of human ERG at 10 uM
Chain of hERG (KCNH2) (Q12809 whole entry): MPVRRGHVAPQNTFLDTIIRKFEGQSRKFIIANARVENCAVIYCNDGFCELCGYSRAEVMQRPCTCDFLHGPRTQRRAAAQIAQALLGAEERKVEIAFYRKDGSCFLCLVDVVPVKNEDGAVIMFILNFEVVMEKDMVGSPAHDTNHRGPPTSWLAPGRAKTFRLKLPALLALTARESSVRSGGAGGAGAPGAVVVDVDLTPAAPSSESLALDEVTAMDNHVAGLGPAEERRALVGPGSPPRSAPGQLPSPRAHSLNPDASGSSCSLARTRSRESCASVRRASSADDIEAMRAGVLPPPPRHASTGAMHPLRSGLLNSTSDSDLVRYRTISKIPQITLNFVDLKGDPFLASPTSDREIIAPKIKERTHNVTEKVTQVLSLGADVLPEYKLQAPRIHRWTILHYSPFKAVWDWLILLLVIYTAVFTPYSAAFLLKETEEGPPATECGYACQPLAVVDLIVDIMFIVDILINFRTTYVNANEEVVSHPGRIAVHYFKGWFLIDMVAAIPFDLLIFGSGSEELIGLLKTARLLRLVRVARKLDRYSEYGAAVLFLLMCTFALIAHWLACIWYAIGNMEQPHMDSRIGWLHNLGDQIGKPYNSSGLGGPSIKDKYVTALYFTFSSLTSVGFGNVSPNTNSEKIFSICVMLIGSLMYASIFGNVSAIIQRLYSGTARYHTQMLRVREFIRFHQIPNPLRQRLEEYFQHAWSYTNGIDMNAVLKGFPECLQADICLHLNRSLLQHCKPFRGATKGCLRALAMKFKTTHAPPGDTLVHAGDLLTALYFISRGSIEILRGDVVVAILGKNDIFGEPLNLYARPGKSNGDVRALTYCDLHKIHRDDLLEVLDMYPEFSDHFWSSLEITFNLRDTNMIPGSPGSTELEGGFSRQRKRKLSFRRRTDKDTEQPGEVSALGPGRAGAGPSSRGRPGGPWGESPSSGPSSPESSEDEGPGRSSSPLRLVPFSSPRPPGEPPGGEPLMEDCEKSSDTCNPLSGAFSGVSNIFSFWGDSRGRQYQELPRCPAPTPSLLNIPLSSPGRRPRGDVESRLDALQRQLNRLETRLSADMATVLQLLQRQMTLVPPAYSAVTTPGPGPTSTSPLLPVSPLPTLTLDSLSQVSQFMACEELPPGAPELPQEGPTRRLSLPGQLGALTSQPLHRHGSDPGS

[37] = Solubility of the compound in artificial intestinal juice measured every 2 hrs for 12 hrs by HPLC analysis; assay type: physicochemical; details: simulated gi fluid
[38] = Stability of the compound in artificial intestinal juice measured every 2 hrs for 12 hrs by HPLC analysis; assay type: physicochemical; details: simulated gi fluid
[39] = system: Staphylococcus aureus; experiment: Antimicrobial activity against Staphylococcus aureus MRSA08-12 in peritonitis mouse model administered intravenously as single dose; assay type: functional; details: MRSA08-12, iv

## CCCC[C@H](CN(O)C=O)C(=O)N1CC=C[C@H]1C(=O)Nc1ccc(F)c[n+]1[O-]
[1]
  mortality at 10 mg/kg: 30%
[2]
  mortality at 5 mg/kg: 60%
[3]
  mortality at 2.5 mg/kg: 80%
[4]
  fraction unbound at 2 µM: 0.467
[5]
  fraction unbound at 2 µM: 0.467
[6]
  Activity: Non-toxic
[7]
  LD50 at 336 h: > 250 mg/kg
[8]
  MIC: 0.5 µg/mL (≈ 1.27 µM)
[9]
  MIC: > 64 µg/mL
[10]
  MIC: 64 µg/mL (≈ 162 µM)
[11]
  MIC: 0.5 µg/mL (≈ 1.27 µM)
[12]
  MIC: 4 µg/mL (≈ 10.1 µM)
[13]
  MIC: 1 µg/mL (≈ 2.54 µM)
[14]
  MIC: 1 µg/mL (≈ 2.54 µM)
[15]
  MIC: 64 µg/mL (≈ 162 µM)
[16]
  MIC: 2 µg/mL (≈ 5.07 µM)
[17]
  MIC: 2 µg/mL (≈ 5.07 µM)
[18]
  MIC: 0.5 µg/mL (≈ 1.27 µM)
[19]
  MIC: 0.125 µg/mL (≈ 0.317 µM)
[20]
  MIC: 1 µg/mL (≈ 2.54 µM)
[21]
  MIC: 0.5 µg/mL (≈ 1.27 µM)
[22]
  MIC: 0.5 µg/mL (≈ 1.27 µM)
[23]
  MIC: 1 µg/mL (≈ 2.54 µM)
[24]
  MIC: 1 µg/mL (≈ 2.54 µM)
[25]
  MIC: 2 µg/mL (≈ 5.07 µM)
[26]
  MIC: 1 µg/mL (≈ 2.54 µM)
[27]
  MIC: 0.5 µg/mL (≈ 1.27 µM)
[28]
  MIC: 1 µg/mL (≈ 2.54 µM)
[29]
  MRT last: 33.8 min
[30]
  AUC(0-inf): 1960 ng·h/mL
[31]
  Vd: 1.72 L/kg
[32]
  Cmax: 1390 ng/mL
[33]
  Tmax: 41.3 min
[34]
  AUC(0-t): 3320 ng·h/mL
[35]
  bioavailability: 34.6%
[36]
  inhibition at 10 µM: 6.71%
[37]
  solubility: soluble
[38]
  Stability: Stable
[39]
  ED50: 6.25 mg/kg

— ChEMBL document CHEMBL3352487, “Synthesis, antibacterial activity, and biological evaluation of formyl hydroxyamino derivatives as novel potent peptide deformylase inhibitors against drug-resistant bacteria” (Eur J Med Chem, 2014)
